Measurements: ChEMBL document CHEMBL5712901, “DOT1L inhibition blocks multiple myeloma cell proliferation by suppressing IRF4-MYC signaling” (2019)
Active and inactive are the calls of the source. The calls are words filed in the database; no cut-off is given here.

Experiments:
MM1.S [1] = assay: Antiproliferative activity against human MM1.S cells treated 3 days at 1 uM; assay type: functional, cell-based; details: time 3.0 day
Method in brief: (§1)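 Cell lines in 6-well plates, 2 × 10^4 to 8 × 10^5 cells/well, exposed to DOT1L inhibitor at 0.25-1 μM or DMSO, with medium and drug refreshed every 3 days. Viability read with Cell Counting Kit-8 on a microplate reader. Values normalized to untreated cells; mean of 3 replications ± SEM.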

KMS-11 = assay: Antiproliferative activity against human KMS-11 cells treated 3 days at 1 uM; assay type: functional, cell-based; details: time 3.0 day; method in brief: as §1
KMS-12-PE [2] = assay: Antiproliferative activity against human KMS-12-PE cells treated 3 days at 1 uM; assay type: functional, cell-based; details: time 3.0 day; method in brief: as §1
RPMI-8226 [3] = assay: Induction of cell cycle arrest in human RPMI-8226 cells assessed as increase in accumulation of cells at G1 phase at 1 uM for 6 days; assay type: functional, cell-based; details: time 6.0 day
Method in brief: (§2)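 Flow cytometric cell cycle analysis of RPMI-8226 and MM.1S cells treated with 1 μM DOT1L inhibitor or DMSO for 6 days. Sub-G1, G0-G1 and S phase populations scored. Summary is from 3 replications, mean ± SEM.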

RPMI-8226 [4] = assay: Induction of cell cycle arrest in human RPMI-8226 cells assessed as increase in accumulation of cells at G0 phase at 1 uM for 6 days; assay type: functional, cell-based; details: time 6.0 day; method in brief: as §2
MM1.S [5] = assay: Induction of cell cycle arrest in human MM1.S cells assessed as increase in accumulation of cells at G0 phase at 1 uM for 6 days; assay type: functional, cell-based; details: time 6.0 day; method in brief: as §2
RPMI-8226 [6] = assay: Induction of apoptosis in human RPMI-8226 cells assessed as viable cells at 1 uM for 6 days by annexin-V based propidium iodide staining based flow cytometric analysis (reference value: 79.67%); assay type: functional; details: RPMI-8226, 144 h, time 6 day, read-out: Activity
RPMI-8226 [7] = assay: Induction of apoptosis in human RPMI-8226 cells assessed as late apoptotic cells at 1 uM for 6 days by annexin-V based propidium iodide staining based flow cytometric analysis (reference value: 10.5%); assay type: functional; details: time 6 day
RPMI-8226 [8] = assay: Induction of apoptosis in human RPMI-8226 cells assessed as necrotic cells at 1 uM for 6 days by annexin-V based propidium iodide staining based flow cytometric analysis (reference value: 3.61%); assay type: functional; details: time 6 day
MM1.S [9] = assay: Induction of apoptosis in human MM1.S cells assessed as early apoptotic cells at 1 uM for 6 days by annexin-V based propidium iodide staining based flow cytometric analysis (reference value: 14.6%); assay type: functional; details: time 6 day
MM1.S [10] = assay: Induction of apoptosis in human MM1.S cells assessed as late apoptotic cells at 1 uM for 6 days by annexin-V based propidium iodide staining based flow cytometric analysis (reference value: 4.85%); assay type: functional; details: time 6 day
RPMI-8226 [11] = assay: Induction of apoptosis in human RPMI-8226 cells assessed as necrotic cells at 1 uM for 6 days by annexin-V based propidium iodide staining based flow cytometric analysis (reference value: 3.92%); assay type: functional; details: time 6 day
RPMI-8226 [12] = assay: Induction of apoptosis in human RPMI-8226 cells assessed as viable cells at 1 uM for 3 days by annexin-V based propidium iodide staining based flow cytometric analysis (reference value: 91.2%); assay type: functional; details: RPMI-8226, 72 h, time 3 day, read-out: Activity
RPMI-8226 [13] = assay: Induction of apoptosis in human RPMI-8226 cells assessed as late apoptotic cells at 1 uM for 3 days by annexin-V based propidium iodide staining based flow cytometric analysis (reference value: 2.43%); assay type: functional; details: time 3 day
RPMI-8226 [14] = assay: Induction of apoptosis in human RPMI-8226 cells assessed as necrotic cells at 1 uM for 3 days by annexin-V based propidium iodide staining based flow cytometric analysis (reference value: 3.40%); assay type: functional; details: time 3 day
RPMI-8226 [15] = assay: Effect on human RPMI-8226 cells assessed as change in Myc mRNA level at 1 uM for 3 days by ChIP-qPCR analysis; assay type: functional, cell-based; details: time 3.0 day
Method in brief: (§3)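 ChIP-qPCR for H3K79me2 at IRF4-MYC signaling genes after 1 μM inhibitor or DMSO for 3 days. Signal normalized to input DNA. An intergenic region 28 kb upstream of KLF2 served as negative control. Mean of 3 replications ± SEM.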

RPMI-8226 [16] = assay: Effect on human RPMI-8226 cells assessed as change in PRDM1 mRNA level at 1 uM for 3 days by ChIP-qPCR analysis; assay type: functional, cell-based; details: time 3.0 day; method in brief: as §3
MM1.S [17] = assay: Effect on human MM1.S cells assessed as change in IRF4 mRNA level at 1 uM for 3 days by ChIP-qPCR analysis; assay type: functional, cell-based; details: time 3.0 day; method in brief: as §3
KMS-12-PE [18] = assay: Effect on human KMS-12-PE cells assessed as change in MYC mRNA level by qRT-PCR analysis; assay type: functional, cell-based
Method in brief: (§4)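 Basal MYC and IRF4 mRNA in untreated cells measured by qRT-PCR. Normalized to ACTB; mean of 3 replications ± SEM.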

KMS-12-BM [19] = assay: Effect on human KMS-12-BM cells assessed as change in IRF4 mRNA level by qRT-PCR analysis; assay type: functional, cell-based; method in brief: as §4
KMS-12-BM [20] = assay: Effect on human KMS-12-BM cells assessed as decrease in MYC mRNA level at 1 uM for 6 days by qRT-PCR analysis; assay type: functional, cell-based; details: time 6.0 day
Method in brief: (§5)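 qRT-PCR of MYC and IRF4 after 1 μM DOT1L inhibitor for 6 days. Normalized to ACTB; mean of 3 replications ± SEM.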

KMS-12-BM [21] = assay: Effect on human KMS-12-BM cells assessed as decrease in IRF4 mRNA level at 1 uM for 6 days by qRT-PCR analysis; assay type: functional, cell-based; details: time 6.0 day; method in brief: as §5
KMS-12-PE [22] = assay: Effect on human KMS-12-PE cells assessed as decrease in MYC mRNA level at 1 uM for 6 days by qRT-PCR analysis; assay type: functional, cell-based; details: time 6.0 day; method in brief: as §5
KMS-12-PE [23] = assay: Effect on human KMS-12-PE cells assessed as decrease in IRF4 mRNA level at 1 uM for 6 days by qRT-PCR analysis; assay type: functional, cell-based; details: time 6.0 day; method in brief: as §5
KMS-12-PE [24] = assay: Antiproliferative activity against human KMS-12-PE cells assessed as reduction in cell viability measured at 1 uM for 18 days; assay type: functional, cell-based; details: time 18.0 day
U-266 = assay: Antiproliferative activity against human U-266 cells assessed as reduction in cell viability measured at 1 uM for 18 days; assay type: functional, cell-based; details: time 18.0 day
MM1.S [25] = assay: Upregulation of IFN in human MM1.S cells assessed as increase in IFIT1 gene at 1 uM for 6 days by qRT-PCR analysis; details: time 6.0 day
MM1.S [26] = assay: Upregulation of IFN in human MM1.S cells assessed as increase in ISG15 gene at 1 uM for 6 days by qRT-PCR analysis; details: time 6.0 day
MM1.S [27] = assay: Upregulation of IFN in human MM1.S cells assessed as increase in IFITM1 gene at 1 uM for 6 days by qRT-PCR analysis; details: time 6.0 day
RPMI-8226 [28] = assay: Upregulation of IFN in human RPMI-8226 cells assessed as increase in IFI44 gene at 1 uM for 6 days by qRT-PCR analysis; details: time 6.0 day
RPMI-8226 [29] = assay: Upregulation of IFN in human RPMI-8226 cells assessed as increase in ISG15 gene at 1 uM for 6 days by qRT-PCR analysis; details: time 6.0 day

CC(C)N(CCCNC(=O)Nc1ccc(C(C)(C)C)cc1)C[C@H]1O[C@@H](n2cc(Br)c3c(N)ncnc32)[C@H](O)[C@@H]1O
Activity (MM1.S [1]): Active | Activity (KMS-11): Active | Activity (KMS-12-PE [2]): inactive | Activity (RPMI-8226 [3]): Active | Activity (RPMI-8226 [4]): Active | Activity (MM1.S [5]): Active | viability at 1 µM (RPMI-8226 [6]): 66.9% | Activity (RPMI-8226 [7]): 12.9% | Activity (RPMI-8226 [8]): 8.1% | Activity (MM1.S [9]): 20.2% | Activity (MM1.S [10]): 11.7% | Activity (RPMI-8226 [11]): 4.83% | viability at 1 µM (RPMI-8226 [12]): 77.8% | Activity (RPMI-8226 [13]): 8.85% | Activity (RPMI-8226 [14]): 6.32% | Activity (RPMI-8226 [15]): Active | Activity (RPMI-8226 [16]): Active | Activity (MM1.S [17]): Active | Activity (KMS-12-PE [18]): Active | Activity (KMS-12-BM [19]): Active | Activity (KMS-12-BM [20]): Active | Activity (KMS-12-BM [21]): Active | Activity (KMS-12-PE [22]): Active | Activity (KMS-12-PE [23]): Active | Activity (KMS-12-PE [24]): Active | Activity (U-266): Active | Activity (MM1.S [25]): Active | Activity (MM1.S [26]): Active | Activity (MM1.S [27]): Active | Activity (RPMI-8226 [28]): Active | Activity (RPMI-8226 [29]): Active

CC(C)N(C[C@H]1O[C@@H](n2cnc3c(N)ncnc32)[C@H](O)[C@@H]1O)[C@H]1C[C@@H](CCc2nc3cc(C(C)(C)C)ccc3[nH]2)C1 [PINOMETOSTAT]
Activity (MM1.S [1]): Active | Activity (KMS-11): Active | Activity (KMS-12-PE [2]): inactive | Activity (RPMI-8226 [3]): Active | Activity (RPMI-8226 [4]): Active | Activity (MM1.S [5]): Active | viability at 1 µM (RPMI-8226 [6]): 50.2% | Activity (RPMI-8226 [7]): 18.3% | Activity (RPMI-8226 [8]): 9.09% | Activity (MM1.S [9]): 21.1% | Activity (MM1.S [10]): 11.4% | Activity (RPMI-8226 [11]): 3.98% | viability at 1 µM (RPMI-8226 [12]): 76.6% | Activity (RPMI-8226 [13]): 9.83% | Activity (RPMI-8226 [14]): 6.18% | Activity (RPMI-8226 [15]): Active | Activity (RPMI-8226 [16]): Active | Activity (MM1.S [17]): Active | Activity (KMS-12-PE [18]): Active | Activity (KMS-12-BM [19]): Active | Activity (KMS-12-BM [20]): Active | Activity (KMS-12-BM [21]): Active | Activity (KMS-12-PE [22]): Active | Activity (KMS-12-PE [23]): Active | Activity (KMS-12-PE [24]): Active | Activity (U-266): Active | Activity (MM1.S [25]): Active | Activity (MM1.S [26]): Active | Activity (MM1.S [27]): Active | Activity (RPMI-8226 [28]): Active | Activity (RPMI-8226 [29]): Active
